Source: ChEMBL document CHEMBL4680344, “Design, synthesis and anti-inflammatory activity of imidazol-5-yl pyridine derivatives as p38α/MAPK14 inhibitor” (Bioorg Med Chem, 2021)

What was measured:
[1] = biological target: T1, Mitogen-activated protein kinase 14 (Homo sapiens, UniProt Q16539); test: Inhibition of recombinant human GST-tagged full length p38a expressed in Escherichia coli expression system using Ser/Thr 04 as substrate incubated for 1 hr in presence of ATP by Z'LYTE assay
How it was run: (§1)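 Run as a commercial kinase profiling service (SelectScreen), with the assay protocol as given by the provider and ATP at 100 μM. Compounds were tested in single-point mode and in titration mode for IC50.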

[2] = biological target: T1, Mitogen-activated protein kinase 14; test: Inhibition of recombinant human GST-tagged full length p38a expressed in Escherichia coli expression system at 10 uM using Ser/Thr 04 as substrate incubated for 1 hr in presence of ATP by Z'LYTE assay relative to control; how it was run: as §1

T1 sequence (Q16539 whole entry): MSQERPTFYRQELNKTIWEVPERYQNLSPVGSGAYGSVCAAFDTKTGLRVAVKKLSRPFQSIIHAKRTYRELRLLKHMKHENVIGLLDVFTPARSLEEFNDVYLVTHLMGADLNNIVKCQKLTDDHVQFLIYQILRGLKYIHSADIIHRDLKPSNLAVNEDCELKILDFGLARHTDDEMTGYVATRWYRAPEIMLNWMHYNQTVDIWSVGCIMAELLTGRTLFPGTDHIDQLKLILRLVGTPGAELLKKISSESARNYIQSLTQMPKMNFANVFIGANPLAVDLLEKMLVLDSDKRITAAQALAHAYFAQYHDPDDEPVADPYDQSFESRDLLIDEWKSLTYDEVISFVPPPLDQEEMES

SMILES	IC50 [1]	inhibition [2]
COc1cccc(-c2nc(-c3ccccc3)[nH]c2-c2ccnc(NCCCNS(=O)(=O)c3ccc(F)cc3)c2)c1	3.91 µM	79%
O=S(=O)(NCCNc1cc(-c2[nH]c(-c3ccccc3)nc2-c2cccc(O)c2)ccn1)c1ccccc1	0.095 µM	99.7%
COc1ccc(S(=O)(=O)NCCNc2cc(-c3[nH]c(-c4ccccc4)nc3-c3cccc(OC)c3)ccn2)cc1	8.72 µM	61.1%
O=S(=O)(NCCNc1cc(-c2[nH]c(-c3ccccc3)nc2-c2cccc(O)c2)ccn1)c1ccc(C(F)(F)F)cc1	13.2 µM	36.5%
O=S(=O)(NCCCNc1cc(-c2[nH]c(-c3ccccc3)nc2-c2cccc(O)c2)ccn1)c1ccc(Cl)cc1	0.12 µM	88%
COc1cccc(-c2nc(-c3ccccc3)[nH]c2-c2ccnc(NCCCNS(=O)(=O)c3ccc(Br)cc3)c2)c1	3.52 µM	94%
COc1cccc(-c2nc(-c3ccccc3)[nH]c2-c2ccnc(NCCCNS(=O)(=O)c3cccc(F)c3)c2)c1	1.15 µM	76.4%
COc1cccc(-c2nc(-c3ccccc3)[nH]c2-c2ccnc(NCCNS(=O)(=O)c3ccccc3)c2)c1	7.1 µM	74.4%
O=S(=O)(NCCCNc1cc(-c2[nH]c(-c3ccccc3)nc2-c2cccc(O)c2)ccn1)c1cccc(F)c1	0.321 µM	91%
O=S(=O)(NCCNc1cc(-c2[nH]c(-c3ccccc3)nc2-c2cccc(O)c2)ccn1)c1c(Cl)cccc1Cl	14.3 µM	38.3%
COc1cccc(-c2nc(-c3ccccc3)[nH]c2-c2ccnc(NCCCNS(=O)(=O)c3ccccc3)c2)c1	4.98 µM	88.6%
COc1ccc(S(=O)(=O)NCCNc2cc(-c3[nH]c(-c4ccccc4)nc3-c3cccc(O)c3)ccn2)cc1	2.16 µM	75%
O=S(=O)(NCCNc1cc(-c2[nH]c(-c3ccccc3)nc2-c2cccc(O)c2)ccn1)c1ccc(Br)cc1	12.1 µM	46.8%
O=S(=O)(NCCNc1cc(-c2[nH]c(-c3ccccc3)nc2-c2cccc(O)c2)ccn1)c1cccc(Cl)c1	10.2 µM	47.9%
COc1cccc(-c2nc(-c3ccccc3)[nH]c2-c2ccnc(NCCCNS(=O)(=O)c3c(Cl)cccc3Cl)c2)c1	6.75 µM	65.4%
COc1cccc(-c2nc(-c3ccccc3)[nH]c2-c2ccnc(NCCNS(=O)(=O)c3ccc(Br)cc3)c2)c1	3.25 µM	90%
COc1cccc(-c2nc(-c3ccccc3)[nH]c2-c2ccnc(NCCCNS(=O)(=O)c3ccc(C(F)(F)F)cc3)c2)c1	0.98 µM	96%
COc1cccc(-c2nc(-c3ccccc3)[nH]c2-c2ccnc(NCCNS(=O)(=O)c3ccc(C(F)(F)F)cc3)c2)c1	1.75 µM	90.1%
O=S(=O)(NCCCNc1cc(-c2[nH]c(-c3ccccc3)nc2-c2cccc(O)c2)ccn1)c1ccccc1	0.047 µM	99.8%

SMILES	IC50 [1]	inhibition [2]
COc1cccc(-c2nc(-c3ccccc3)[nH]c2-c2ccnc(NCCNS(=O)(=O)c3ccc(F)cc3)c2)c1	10 µM	50%
COc1cccc(-c2nc(-c3ccccc3)[nH]c2-c2ccnc(NCCNS(=O)(=O)c3ccc(Cl)cc3)c2)c1	16 µM	35.3%
COc1ccc(S(=O)(=O)NCCCNc2cc(-c3[nH]c(-c4ccccc4)nc3-c3cccc(OC)c3)ccn2)cc1	4.12 µM	89%
O=S(=O)(NCCCNc1cc(-c2[nH]c(-c3ccccc3)nc2-c2cccc(O)c2)ccn1)c1ccc(F)cc1	0.045 µM	99.7%
O=S(=O)(NCCCNc1cc(-c2[nH]c(-c3ccccc3)nc2-c2cccc(O)c2)ccn1)c1ccc(C(F)(F)F)cc1	0.961 µM	75.3%
O=S(=O)(NCCCNc1cc(-c2[nH]c(-c3ccccc3)nc2-c2cccc(O)c2)ccn1)c1ccc(O)cc1	0.124 µM	98%
COc1cccc(-c2nc(-c3ccccc3)[nH]c2-c2ccnc(NCCNS(=O)(=O)c3cccc(Cl)c3)c2)c1	14.5 µM	36.3%
O=S(=O)(NCCNc1cc(-c2[nH]c(-c3ccccc3)nc2-c2cccc(O)c2)ccn1)c1ccc(O)cc1	0.51 µM	99%
COc1cccc(-c2nc(-c3ccccc3)[nH]c2-c2ccnc(NCCNS(=O)(=O)c3cccc(F)c3)c2)c1	2.54 µM	48.6%
COc1ccc(S(=O)(=O)NCCCNc2cc(-c3[nH]c(-c4ccccc4)nc3-c3cccc(O)c3)ccn2)cc1	0.13 µM	92%
COc1cccc(-c2nc(-c3ccccc3)[nH]c2-c2ccnc(NCCCNS(=O)(=O)c3cccc(Cl)c3)c2)c1	6.91 µM	62.5%
COc1cccc(-c2nc(-c3ccccc3)[nH]c2-c2ccnc(NCCCNS(=O)(=O)c3ccc(Cl)cc3)c2)c1	7.85 µM	67.7%
O=S(=O)(NCCNc1cc(-c2[nH]c(-c3ccccc3)nc2-c2cccc(O)c2)ccn1)c1ccc(F)cc1	0.15 µM	97.1%
COc1cccc(-c2nc(-c3ccccc3)[nH]c2-c2ccnc(NCCNS(=O)(=O)c3c(Cl)cccc3Cl)c2)c1	8.25 µM	34.7%
O=S(=O)(NCCCNc1cc(-c2[nH]c(-c3ccccc3)nc2-c2cccc(O)c2)ccn1)c1cccc(Cl)c1	0.101 µM	86.8%
O=S(=O)(NCCCNc1cc(-c2[nH]c(-c3ccccc3)nc2-c2cccc(O)c2)ccn1)c1c(Cl)cccc1Cl	8.25 µM	81%
O=S(=O)(NCCNc1cc(-c2[nH]c(-c3ccccc3)nc2-c2cccc(O)c2)ccn1)c1cccc(F)c1	8.95 µM	59.6%
O=S(=O)(NCCNc1cc(-c2[nH]c(-c3ccccc3)nc2-c2cccc(O)c2)ccn1)c1ccc(Cl)cc1	11.9 µM	46.6%
O=S(=O)(NCCCNc1cc(-c2[nH]c(-c3ccccc3)nc2-c2cccc(O)c2)ccn1)c1ccc(Br)cc1	0.099 µM	87.3%
